In the library only some 2% were active in any assay of this set; here they are far more common.
PLCb3 inh = inhibitors of human phospholipase C beta3; Purified PLC-beta3, fluorogenic substrate, fluorescence; inhibition, % at 12.2 µM; actives 0.18% (n = 370,000); AID 720704;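 note: 0% = median of compound wells on plate and 100% = full blocker control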
PvdQ inh = P. aeruginosa PvdQ acylase inhibition. inhibition, % at 10 µM. actives 0.063% (n = 340,000). AID 488965. purified PvdQ acylase, fluorescence plate reader; in the data active = inhibition above about 30%, passing the limit was not always enough;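 note: 0% = vehicle neutral wells and 100% = reference inhibitor wells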
PLC-gamma1 inh = blocks human PLC-gamma1 enzyme activity. purified PLC-gamma1, fluorogenic substrate, fluorescence. P19174. actives 0.84% (n = 370,000). AID 720700. inhibition, % at 12.2 µM; in the data active = inhibition above about 9.5%
IMP-1 inh = inhibitors of Pseudomonas aeruginosa IMP-1 metallo-beta-lactamase | purified IMP-1, nitrocefin hydrolysis, epi-absorbance fluorescence | inhibition, % at 5.6 µM | actives 0.45% (n = 290,000) | AID 1556;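 active = inhibition above the mean plus 3 SD of all compounds in the same screening run, cut at about 4.5% in these data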;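 note: 0% = IMP-1 with DMSO and 100% = DMSO wells lacking enzyme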
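System: Purified recombinant IMP-1 metallo-beta-lactamase enzyme | Measured by: Fluorescence quenching readout, ex 480/em 530 nm | Replication: Singlicate | Incubation: 15 min preincubation plus 25 min reaction at 25 °C | Evaluation: Percent inhibition from optical density relative to buffer-blank wells | Benchmarks: DMSO with and without IMP-1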
VIM-2 inh = inhibitors of Pseudomonas aeruginosa VIM-2 metallo-beta-lactamase; AID 1527; purified VIM-2, nitrocefin hydrolysis, epi-absorbance fluorescence; inhibition, % at 5.6 µM; actives 0.89% (n = 290,000);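 active = inhibition above the mean of all tested compounds plus 3 SD, cutoff set per screening run, cut at about 7.5% in these data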;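 note: red hydrolysis product quenches plate fluorescence so inhibitors raise well fluorescence; 0% = enzyme with DMSO and 100% = DMSO without enzyme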
PLCgamma1 ctr = inhibits human PLC-gamma1 in PLC-beta3 counter-screen; AID 743258; inhibition, % at 12.3 µM; purified PLC-gamma1, fluorogenic substrate, fluorescence; actives 3.1% (n = 3,300); shares compounds with PLC-gamma1 inh; in the data active = inhibition above about 9.5%
PLCbeta3 conf = confirmation of human PLC-beta3 inhibitors. shares compounds with PLC-gamma1 inh. purified PLC-beta3, fluorogenic substrate fluorescence. inhibition, % at 12.3 µM. actives 1% (n = 3,300)
* hit, by the source's call; x = no result shown. Cut-off read from the data, not from the text of the source, unless noted: active = inhibition above about 11%; inactive = the rest.

SMILES | PLCb3 inh | PvdQ inh | PLC-gamma1 inh | IMP-1 inh | VIM-2 inh | PLCgamma1 ctr | PLCbeta3 conf
COc1cccc(CN(C)C(=O)COc2cccc3c2OC(C)(C)C3)c1OC | 12.6* | 12.1 | 13.0* | x | x | -4.5 | -3.7
O=C(Cn1nnc(-c2ccncc2)n1)Nc1ccc(Cl)cc1 | -0.5 | x | 1.5 | x | x | x | x
CC1CCC(C(C)C)C(OC(=O)C[n+]2cc(-c3ccc(Cl)cc3)n3c2CCC3)C1 (stereo unspecified) | -3.4 | -1.3 | 9.9* | -3.0 | -2.0 | -2.6 | -0.8
Cc1csc2c(NCCCN3CCOCC3)ncnc12 | -1.9 | 12.9 | 12.9* | -4.9 | -2.7 | -5.0 | 1.3
Cc1cc(C)c(CSc2nnnn2-c2ccc(C(=O)O)cc2)c(C)c1 | -1.5 | -8.7 | 12.4* | -1.6 | -3.0 | -3.9 | -5.4
N#Cc1ccccc1CSc1ccccn1 | 11.1* | 4.1 | 9.0 | -3.6 | -2.9 | -5.5 | -8.1
CCN(CC(=O)Nc1cccc(F)c1)CC(=O)Nc1ccccc1OC | -0.1 | -8.4 | 9.8* | -1.9 | -1.0 | -3.8 | -0.7
O=C(CSc1ccc(Cl)cc1Cl)N1CCC(c2nc3ccccc3s2)CC1 | -4.2 | -8.3 | 10.7* | -3.0 | -0.2 | -3.7 | -8.9
O=C(CC(=O)N/N=C/c1ccc(O)cc1)N/N=C/c1ccc(O)cc1 | -0.7 | -12.9 | 11.9* | -5.2 | -4.5 | -5.1 | -1.8
Cc1ccccc1S(=O)(=O)N1CCCc2nc(C)c(C)cc21 | -1.1 | x | -2.2 | x | x | x | x
O=[N+]([O-])c1ncn(Cc2c(Cl)cccc2Cl)n1 | 3.4 | -11.6 | -0.9 | -2.6 | -1.1 | x | x
CCOC(=O)N1CCN(C(=O)COc2ccccc2Cl)CC1 | 10.4 | -5.1 | 9.5* | -6.2 | -2.3 | 0.5 | 3.4
Cc1ccc(/C=C2\CCC(C3CCCC3)C2=O)cc1 (stereo unspecified) | 3.5 | -3.2 | 6.2 | -2.7 | -3.6 | x | x
C=CCC12C=C(OC)C(=O)C(C1=O)C1c3ccccc3CC12 (stereo unspecified) | 2.8 | x | 0.6 | x | x | x | x
Cc1ccccc1NC(=O)C1CC(=O)N(c2ccccc2F)C1 (stereo unspecified) | 11.3* | -10.3 | 3.2 | -4.1 | -2.4 | -2.4 | -1.4
O=[N+]([O-])c1ccccc1Nc1ccccc1[N+](=O)[O-] | 3.6 | -12.3 | 10.1* | x | x | 2.1 | 2.4
CCSc1nc2ccccc2n1Cc1nc(N)nc(N(C)C)n1 | 1.9 | 7.8 | 2.6 | -3.6 | -2.2 | x | x
COc1ccc(-n2c(COc3ccccc3)nnc2SCC(=O)Nc2ccc(OCc3ccccc3)cc2)cc1 | 0.2 | x | 9.6* | x | x | 4.6 | -9.3
O=C(Cc1cccs1)N/N=C\c1ccc(O)cc1 | 0.3 | 1.4 | -4.1 | 0.7 | -0.9 | x | x
CN(CC(=O)Nc1cccc(F)c1)C(=O)CCNC(=O)c1ccco1 | -5.7 | -10.3 | -2.5 | x | x | x | x
COC(=O)[C@]12C[C@H](CC(=O)N3CCCCC3)C(=O)N(Cc3cccc4ccccc34)C1=C[C@H](C1CCCC1)O[C@@H]2C | 1.8 | x | 1.8 | x | x | x | x
COc1cc(OC)cc(C(=O)NCC(=O)OCC(=O)N2c3ccccc3NC(=O)C2(C)C)c1 | -1.2 | 12.7 | 10.7* | -2.9 | -3.4 | 5.0 | 0.5
COC(=O)C1CN(Cc2ccc(F)cc2)CCS(=O)(=O)N1Cc1cn(Cc2ccccc2)nn1 (stereo unspecified) | 1.4 | x | 2.9 | x | x | x | x
COC(=O)[C@]12C[C@H](CC(=O)N3CCN(C(=O)c4ccco4)CC3)C(=O)N(Cc3ccc(Cl)cc3Cl)C1=C[C@H](C1CCCC1)O[C@@H]2C | -0.2 | x | 4.6 | x | x | x | x
N=c1c(S(=O)(=O)c2ccccc2)cc2c(=O)n3ccccc3nc2n1Cc1cccnc1 | -37.8 | -4.8 | -20.6 | x | x | x | x
SMILES | PLCb3 inh | PvdQ inh | PLC-gamma1 inh | IMP-1 inh | VIM-2 inh | PLCgamma1 ctr | PLCbeta3 conf
Cc1ccc(CS(=O)Cc2ccc(C(=O)N3CCN(c4ccccc4)CC3)o2)cc1 (stereo unspecified) | -6.5 | -16.4 | -4.0 | -2.0 | -4.7 | x | x
Cc1ccc(NC(=O)CSc2nnc(-c3cnccn3)n2C)cc1C | -8.2 | -7.7 | 9.7* | -3.4 | -0.5 | -4.4 | -0.4
C=C(C)c1ccccc1NC(=O)CCN1C(=O)c2ccccc2S1(=O)=O | 1.1 | -4.6 | 9.6* | -0.5 | -1.2 | -0.8 | 2.1
Cc1ccc(Cn2cc(CN(C(C)(C)C)S(=O)(=O)c3ccc(F)cc3Br)nn2)cc1 | 0.1 | x | 8.1 | x | x | x | x
C=CCN1C(C(=O)OC)CN(Cc2cn(Cc3ccc(F)cc3)nn2)CCS1(=O)=O (stereo unspecified) | 7.0 | x | 3.8 | x | x | x | x
CN1CCN(c2ccc3c(c2)Oc2ccccc2CN(Cc2cn(Cc4cccc(C(F)(F)F)c4)nn2)S3(=O)=O)CC1 | 2.6 | x | 2.9 | x | x | x | x
COc1cccc2c1C(=O)c1c(O)c3c(c(O)c1C2=O)C[C@@](O)(C(=O)CO)C[C@@H]3O[C@H]1C[C@H](N)[C@@H](O)[C@H](C)O1 | x | 7.6 | x | x | x | x | x
CCNC(=O)OCc1cn(-c2ccccc2)nn1 | 2.8 | 7.6 | 2.3 | -1.3 | 1.2 | x | x
Cc1ccc(-c2nnc(SCC(=O)Nc3ccc(OCc4ccccc4)cc3)n2-c2ccc(Cl)cc2)cc1 | 2.0 | x | 1.1 | x | x | x | x
Cc1ccc(-n2c(SCC(=O)c3ccc(F)cc3)nnc2-c2cccnc2)cc1 | 3.7 | x | 3.5 | x | x | x | x
CCN1C(=O)/C(=C2\SC(=S)N(c3c(C)n(C)n(-c4ccccc4)c3=O)C2=O)c2ccccc21 | 11.0* | -7.7 | 7.5 | -2.1 | -0.3 | -0.6 | -1.3
CS(=O)(=O)N1CCN(c2ccccc2NC(=S)NC(=O)c2ccccc2[N+](=O)[O-])CC1 | 7.6 | 0.3 | 9.9* | -4.0 | -3.6 | -1.5 | -1.3
CC1(NC(=O)Cc2c(F)cccc2Cl)CCS(=O)(=O)C1 (stereo unspecified) | -2.1 | -16.2 | 13.0* | x | x | -1.8 | -7.3
COc1cc(/C=N\NC(=O)c2ccccc2F)ccc1Oc1ccc([N+](=O)[O-])cn1 | -0.2 | -6.4 | 9.6* | -1.4 | -1.0 | -1.0 | 1.8
COC(=O)C1=C(N)Oc2cc(C)n(Cc3cccnc3)c(=O)c2C1c1cccc(OC)c1OC (stereo unspecified) | 9.2 | -2.1 | 9.7* | 0.1 | 1.2 | -5.7 | -1.9
O=C(c1ccc(Cl)cc1[N+](=O)[O-])N1CCN(c2ccccn2)CC1 | 11.9* | -0.6 | 8.2 | -2.6 | 0.2 | 1.5 | 0.0
CS(=O)(=O)n1nc(OC(=O)c2cccs2)cc1N | 9.6 | -18.2 | 12.5* | 0.1 | -1.6 | -4.5 | 2.4
CCC(c1nnnn1-c1ccc2c(c1)OCCO2)N1CCN(CC)CC1 (stereo unspecified) | 7.0 | x | 10.5* | x | x | -7.0 | -53.7
Nn1c(SCC(=O)N2CCOCC2)nnc1-c1cc(-c2ccc(F)cc2)n[nH]1 | 3.6 | x | 0.4 | x | x | x | x
C[C@H]1[C@@H](OC(=O)N2CCOCC2)CC[C@@]23CCCN2C(=O)CCC[C@@H]13 | 3.2 | x | 0.0 | x | x | x | x

Screening results from PubChem BioAssay.
